How the values were obtained:
[1] = Cytotoxicity against human Daudi cells; type: cell-based
Human gammaherpesvirus 4 [2] = assay: Antiviral activity against Epstein-Barr virus in human H1 cells by DNA hybridization assay; type: functional, organism-based; settings: human gammaherpesvirus 4, H1
[3] = (§1) Cytotoxicity against MEF; type: cell-based; settings: mouse, MEF cells
[4] = (§2) Cytotoxicity against HFF by neutral red uptake assay; type: cell-based; settings: human, HFF cells
Outline: (§3)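 HFF cultures; cytotoxicity determined by neutral red uptake.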

Murid betaherpesvirus 1 = assay: Antiviral activity against Murine cytomegalovirus in MEF by plaque reduction assay; type: functional, organism-based
Outline: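 Murine CMV titrated by plaque reduction in mouse embryonic fibroblasts (MEF); EC50 from plaque counts.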

[5] = (§4) Cytotoxicity against HFF by visual cytotoxicity assay; type: cell-based; settings: human, HFF cells
Outline: (§5)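 Uninfected HFF cultures scored by visual inspection for cytotoxicity in cells unaffected by virus.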

[6] = Cytotoxicity against human CEM cells; type: cell-based; settings: CCRF-CEM cells
[7] = (§6) Cytotoxicity against human replicating KB cells; type: cell-based; settings: KB cells
Outline: (§7)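 Cytotoxicity measured in replicating KB cells, run alongside HSV-1 assays in BSC-1 cells.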

Human alphaherpesvirus 1 [8] = assay: Antiviral activity against Herpes simplex virus type 1 in HFF assessed as inhibition of virus-induced cytopathic effect; type: functional, organism-based
Outline: (§8)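 HSV-1 and HSV-2 tested in HFF cultures by inhibition of virus-induced cytopathic effect (CPE); cytotoxicity measured by neutral red uptake.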

Human alphaherpesvirus 2 = assay: Antiviral activity against Herpes simplex virus type 2 in HFF assessed as inhibition of virus-induced cytopathic effect; type: functional, organism-based; outline: as §8
Human alphaherpesvirus 3 [9] = assay: Antiviral activity against Varicella zoster virus in HFF assessed as inhibition of virus-induced cytopathic effect; type: functional, organism-based
Outline: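 VZV in HFF culture; antiviral activity read by cytopathic effect (CPE) inhibition assay.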

Human gammaherpesvirus 4 [10] = assay: Antiviral activity against Epstein-Barr virus in human Akata cells by DNA hybridization assay; type: functional, organism-based; settings: human gammaherpesvirus 4, Akata
Outline: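 EBV replication measured by DNA hybridization assay in Akata cells.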

[11] = Cytotoxicity against human Akata cells; type: cell-based
MEF = assay: as §1; type: cell-based; settings: mouse, mef
HFF [12] = assay: as §2; type: cell-based; settings: human, hff; outline: as §3
HFF [13] = assay: as §4; type: cell-based; settings: human, hff; outline: as §5
Human betaherpesvirus 5 [14] = assay: Antiviral activity against Human cytomegalovirus Towne in HFF by plaque reduction assay; type: functional, organism-based; settings: Human betaherpesvirus 5, Towne
Outline: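 HCMV Towne or AD169 grown in human foreskin fibroblast (HFF) cultures; plaque reduction read-out for EC50; cytotoxicity judged visually in HFF cells not infected by virus.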

Human betaherpesvirus 5 [15] = assay: Antiviral activity against Human cytomegalovirus Towne expressing wild type UL97 phosphotransferase by plaque reduction assay; type: functional, organism-based; settings: Human betaherpesvirus 5, Towne
Outline: (§9)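 Plaque reduction with HCMV Towne background strains: wild-type, 2696r (most of UL97 deleted) and E8 (two UL97 point mutations); four drug concentrations, each in duplicate; EC50 read from plaque counts.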

Human betaherpesvirus 5 [16] = assay: Antiviral activity against cyclopropavir-resistant Human cytomegalovirus 2696r expressing most of UL97 phosphotransferase sequence deleted mutant by plaque reduction assay; type: functional, organism-based; settings: Human betaherpesvirus 5, 2696r; outline: as §9
Human betaherpesvirus 5 [17] = assay: Antiviral activity against drug-resistant Human cytomegalovirus E8 isolate expressing UL97 phosphotransferase with two point mutation in UL97 gene by plaque reduction assay; type: functional, organism-based; settings: Human betaherpesvirus 5, E8; outline: as §9
Human alphaherpesvirus 1 [18] = assay: Antiviral activity against Herpes simplex virus type 1 in african green monkey BSC1 cells by plaque reduction assay; type: functional, organism-based; settings: Human alphaherpesvirus 1, BSC-1
Outline: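 HSV-1 plaque reduction in BSC-1 cells; cytotoxicity determined in replicating KB cells.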

KB = assay: as §6; type: cell-based; settings: kb; outline: as §7
Human betaherpesvirus 5 [19] = assay: Antiviral activity against Human cytomegalovirus AD169 in HFF by cytopathic effect (CPE) inhibition assay; settings: Human betaherpesvirus 5, AD169
Human alphaherpesvirus 1 [20] = assay: Antiviral activity against Herpes simplex virus type 1 in african green monkey BSC1 cells by ELISA; type: functional, organism-based; settings: Human alphaherpesvirus 1, BSC-1
Outline: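 HSV-1 in BSC-1 cells, viral antigen measured by ELISA; cytotoxicity determined in replicating KB cells.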

Human betaherpesvirus 5 [21] = assay: Antiviral activity against Human cytomegalovirus AD169 in HFF by cytopathic effect assay; type: functional, organism-based; settings: Human betaherpesvirus 5, AD169
Outline: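 HCMV strain AD169 grown in human foreskin fibroblast (HFF) cultures; antiviral effect read as inhibition of virus-induced cytopathic effect (CPE).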

Human alphaherpesvirus 3 [22] = assay: Antiviral activity against Varicella zoster virus in HFF by plaque reduction assay; type: functional, organism-based
Outline: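 VZV in HFF culture; antiviral activity measured by plaque reduction assay.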

Nc1nc(O)c2ncn(/C=C3/CC34COP(=O)(O)OC4)c2n1 (centres undefined)
CC50 [1]: 150 µM | EC50 (Human gammaherpesvirus 4 [2]): > 20 µM | CC50 [3]: > 301 µM | CC50 [4]: > 301 µM | EC50 (Murid betaherpesvirus 1): 7.2 µM | CC50 [5]: > 100 µM | CC50 [6]: > 100 µM | CC50 [7]: > 100 µM | EC50 (Human alphaherpesvirus 1 [8]): > 301 µM | EC50 (Human alphaherpesvirus 2): 242 µM | EC50 (Human alphaherpesvirus 3 [9]): > 301 µM

Nc1nc2c(ncn2/C=C2/CC23CCP(=O)(O)OC3)c(=O)[nH]1 (centres undefined)
EC50 (Human gammaherpesvirus 4 [10]): > 100 µM | CC50 ([11]; akata): > 100 µM | CC50 (MEF): > 100 µM | CC50 (HFF [12]): > 300 µM | EC50 (Murid betaherpesvirus 1): 0.4 µM | CC50 (HFF [13]): > 100 µM | EC50 (Human betaherpesvirus 5 [14]): 2.4 µM | EC50 (Human betaherpesvirus 5 [15]): 4 µM | EC50 (Human betaherpesvirus 5 [16]): 3 µM | EC50 (Human betaherpesvirus 5 [17]): 4 µM | EC50 (Human alphaherpesvirus 1 [18]): 40 µM | CC50 (KB): > 100 µM | EC50 (Human alphaherpesvirus 1 [8]): > 300 µM | EC50 (Human alphaherpesvirus 2): > 300 µM | EC50 (Human alphaherpesvirus 3 [9]): > 300 µM | EC50 (Human betaherpesvirus 5 [19]): 11.6 µM

Nc1nc2c(ncn2/C=C2/CC2(CO)CCP(=O)(O)O)c(=O)[nH]1 (centres undefined)
CC50 ([11]; Akata cells): > 100 µM | EC50 (Murid betaherpesvirus 1): 0.13 µM | CC50 [5]: > 100 µM | EC50 (Human betaherpesvirus 5 [14]): 2.2 µM | EC50 (Human betaherpesvirus 5 [15]): 3.5 µM | EC50 (Human betaherpesvirus 5 [16]): 3 µM | EC50 (Human betaherpesvirus 5 [17]): 3.2 µM | EC50 (Human alphaherpesvirus 1 [20]): 15 µM | EC50 (Human alphaherpesvirus 1 [8]): 59.4 µM | EC50 (Human alphaherpesvirus 2): 76.5 µM | EC50 (Human betaherpesvirus 5 [19]): 2.7 µM

Nc1nc2c(ncn2/C=C2\CC23CCP(=O)(O)OC3)c(=O)[nH]1 (centres undefined)
EC50 (Human gammaherpesvirus 4 [10]): > 100 µM | EC50 (Human betaherpesvirus 5 [14]): > 100 µM | EC50 (Human alphaherpesvirus 1 [18]): 100 µM | EC50 (Human betaherpesvirus 5 [19]): > 300 µM

Nc1nc2c(ncn2/C=C2\CC2(CO)CCP(=O)(O)O)c(=O)[nH]1 (centres undefined)
EC50 (Human gammaherpesvirus 4 [10]): > 100 µM | CC50 (HFF [12]): > 300 µM | EC50 (Human betaherpesvirus 5 [21]): > 300 µM | EC50 (Human betaherpesvirus 5 [14]): > 100 µM | EC50 (Human alphaherpesvirus 1 [18]): 100 µM | EC50 (Human alphaherpesvirus 1 [8]): > 300 µM | EC50 (Human alphaherpesvirus 2): > 300 µM | EC50 (Human alphaherpesvirus 3 [9]): 191 µM

Nc1nc2c(ncn2COCCO)c(=O)[nH]1 [ACYCLOVIR]
CC50 (HFF [12]): > 300 µM | EC50 (Human alphaherpesvirus 1 [18]): 0.3 µM | EC50 (Human alphaherpesvirus 1 [8]): 1.3 µM | EC50 (Human alphaherpesvirus 2): 1.2 µM | EC50 (Human alphaherpesvirus 3 [22]): 4.4 µM

Nc1nc2c(ncn2/C=C2/CC2(CO)CO)c(=O)[nH]1 [FILOCICLOVIR]
CC50 ([11]; Akata cells): 46 µM | CC50 [3]: > 380 µM | CC50 [4]: > 380 µM | EC50 (Murid betaherpesvirus 1): 0.27 µM | CC50 [5]: > 100 µM | EC50 (Human betaherpesvirus 5 [14]): 0.46 µM | EC50 (Human betaherpesvirus 5 [15]): 0.6 µM | EC50 (Human betaherpesvirus 5 [16]): 28 µM | EC50 (Human betaherpesvirus 5 [17]): 8 µM | EC50 (Human alphaherpesvirus 1 [20]): > 100 µM | CC50 [7]: > 100 µM | EC50 (Human alphaherpesvirus 1 [8]): > 380 µM | EC50 (Human alphaherpesvirus 2): > 380 µM | EC50 (Human alphaherpesvirus 3 [9]): > 380 µM

Source: ChEMBL document CHEMBL1158417, “Phosphonate analogues of cyclopropavir phosphates and their E-isomers. Synthesis and antiviral activity” (Bioorg Med Chem, 2009)
